Source: publication PMC4067939 (Bioorganic & medicinal chemistry, 2014)
“Also recorded” adds a separate entry of the source.

What was measured:
GGDPS [1] = molecular target: T1, GGDPS (Homo sapiens, UniProt O95749); conditions: cited from earlier work
T1 sequence (O95749 1-300): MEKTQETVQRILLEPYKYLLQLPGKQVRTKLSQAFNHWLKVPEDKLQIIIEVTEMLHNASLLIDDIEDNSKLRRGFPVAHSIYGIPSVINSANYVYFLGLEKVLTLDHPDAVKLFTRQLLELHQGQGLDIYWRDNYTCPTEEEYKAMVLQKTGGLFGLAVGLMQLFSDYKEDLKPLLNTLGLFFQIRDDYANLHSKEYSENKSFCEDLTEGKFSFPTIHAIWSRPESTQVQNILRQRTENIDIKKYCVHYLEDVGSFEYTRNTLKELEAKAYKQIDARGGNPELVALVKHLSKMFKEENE

GGTase II [2] = molecular target: T2, GGTase II (Rattus norvegicus, UniProt Q08602+Q08603); assay: GGTase II enzyme assay; format: biochemical; conditions: for inhibitory activity against GGTase II: at concentrations up to 1 mM
T2 sequence (Q08602 1-567): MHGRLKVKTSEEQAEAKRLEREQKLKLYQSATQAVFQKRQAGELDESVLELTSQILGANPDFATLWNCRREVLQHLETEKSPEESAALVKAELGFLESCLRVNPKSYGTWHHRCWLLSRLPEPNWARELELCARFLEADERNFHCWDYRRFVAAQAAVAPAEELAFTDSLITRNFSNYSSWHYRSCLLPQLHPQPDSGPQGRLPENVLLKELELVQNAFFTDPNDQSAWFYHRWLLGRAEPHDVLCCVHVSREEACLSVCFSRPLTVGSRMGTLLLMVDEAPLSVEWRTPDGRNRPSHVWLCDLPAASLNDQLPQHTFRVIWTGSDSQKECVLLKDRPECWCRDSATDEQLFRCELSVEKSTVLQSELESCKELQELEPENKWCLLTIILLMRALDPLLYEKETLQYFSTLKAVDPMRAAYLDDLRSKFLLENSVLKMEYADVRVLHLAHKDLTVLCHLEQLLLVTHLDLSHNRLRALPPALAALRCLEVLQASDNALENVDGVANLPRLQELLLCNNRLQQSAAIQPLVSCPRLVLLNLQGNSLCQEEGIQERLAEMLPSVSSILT
T2 sequence (Q08603 1-331): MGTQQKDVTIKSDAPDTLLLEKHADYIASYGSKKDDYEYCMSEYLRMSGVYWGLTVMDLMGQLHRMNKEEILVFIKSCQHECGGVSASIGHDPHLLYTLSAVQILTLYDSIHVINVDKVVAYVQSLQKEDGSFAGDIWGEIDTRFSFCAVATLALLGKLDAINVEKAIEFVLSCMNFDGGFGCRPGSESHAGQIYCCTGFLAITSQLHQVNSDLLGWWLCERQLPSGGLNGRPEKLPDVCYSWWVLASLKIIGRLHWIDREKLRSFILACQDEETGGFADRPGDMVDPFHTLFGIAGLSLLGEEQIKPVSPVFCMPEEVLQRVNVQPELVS
Summary of the method: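 Reaction mix: 30 nM recombinant GGTase II, 2 µM His-tagged Rab1A (E. coli-expressed, Ni-NTA purified) and 1 µM REP-2 in 50 mM sodium HEPES, 5 mM MgCl₂, 1 mM DTT, 1 mM NP-40, ±test compound. Started with 5 µM [³H]-GGPP, 20 min at 37 °C, stopped with 10% HCl/EtOH. P-81 filters were EtOH-washed and scintillation-counted. IC50 came from concentration-response curves.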

[3] = test system: Rap1a geranylgeranylation in RPMI-8226 cells; assay: Immunoblot of unmodified Rap1a in RPMI-8226 cells; format: cell-based, human; conditions: 48 hours; for disruption of Rap1a geranylgeranylation (accumulation of unmodified Rap1a): 10 µM, Figure 3A; for concentration at which unmodified Rap1a is observed: tested at 0.1, 1, 10 µM
Summary of the method: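 Whole-cell lysates were made in RIPA buffer with protease/phosphatase inhibitors, BCA-normalised, and run on SDS-PAGE/PVDF immunoblot. The antibody recognises only unmodified Rap1a; β-tubulin was the loading control; detection was HRP/ECL. Gels represent two independent experiments.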

[4] = test system: Rab6 geranylgeranylation in RPMI-8226 cells; format: cell-based, human; conditions: 10 µM, 48 hours, Figure 3A
Summary of the method: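 Triton X-114 lysis gave aqueous (cytosolic) and detergent (membrane) fractions. Equal protein (BCA) was run on SDS-PAGE and blotted to PVDF for Rab6 with HRP/ECL detection. Loading controls were β-tubulin (aqueous) and calnexin (detergent). Gels represent two independent experiments.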

[5] = test system: intracellular GGPP levels in RPMI-8226 cells; assay: Measurement of intracellular GGPP levels in RPMI-8226 cells; format: cell-based, human; conditions: 1 µM, 24 hours, Figure 4
Summary of the method: (§1)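 Isoprenoid pyrophosphates were extracted in butanol/75mM ammonium hydroxide/ethanol (1:1.25:2.75) and dried under nitrogen. FPP was coupled to fluorescent GCVLS by FTase and GGPP to GCVLL by GGTase I. Peptides were quantified by reversed-phase HPLC-fluorescence. Results are % untreated control, mean ± SD, n=2, unpaired two-tailed t-test.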

[6] = test system: intracellular FPP levels in RPMI-8226 cells; assay: Measurement of intracellular FPP levels in RPMI-8226 cells; format: cell-based, human; conditions: 1 µM, 24 hours, Figure 4
Summary of the method: as §1

[7] = test system: monoclonal protein trafficking in RPMI-8226 cells; assay: Monoclonal protein quantitation; format: cell-based, human; conditions: 10 µM, 48 hours, Figure 5
Summary of the method: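 Cells were lysed in RIPA with protease/phosphatase inhibitors and protein measured by BCA. Intracellular lambda light chain was quantified by human lambda light chain ELISA. Results are % untreated control, mean ± SD, n=3, unpaired two-tailed t-test (α 0.05).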

GGTase II [8] = molecular target: T2, GGTase II; conditions: ref our prior studies; cited from earlier work
FTase = FTase (Rattus norvegicus, UniProt Q02293+Q04631); assay: FTase enzyme assay; format: biochemical
Summary of the method: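 Ran 1 h at 30 °C, then ice and acetonitrile/5% HCl stop. Centrifuged supernatant went to HPLC with fluorescence detection of prenylated peptide. IC50 came from concentration-response curves.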

GGDPS [9] = molecular target: T1, GGDPS; assay: GGDPS enzyme assay; format: biochemical; conditions: in vitro enzyme assay

Compound | IC50 (GGTase II [2]) [mM] | disruption of Rap1a geranylgeranylation (accumulation of unmodified Rap1a) [3] | disruption of Rab6 geranylgeranylation (Rab6 in aqueous fraction) [4] | effect on intracellular lambda light chain levels [7] | inhibitory activity against GGTase II (GGTase II [2]) | further results
2E,6Z-farnesylbisphosphonate [Compound 22] |  |  |  |  |  | fold less potent GGDPS inhibitor than the 2E,6E-isomer (GGDPS [1]; farnesyl bisphosphonate isomers): approximately 6 fold
CC(C)=CCC/C(C)=C/CC/C(C)=C/CC(P(=O)(O)O)P(=O)(O)O [Compound 21, 2E,6E-farnesyl bisphosphonate] |  |  |  |  |  | fold more potent than the 2E,6Z-isomer 22 (GGDPS [1]; ref earlier studies): about 6 fold
CC(C)=CCC/C(C)=C\CC(C/C=C(/C)CCC=C(C)C)(P(=O)(O)O)P(=O)(O)O [dineryl bisphosphonate] |  |  |  |  |  | fold less potent GGDPS inhibitor than DGBP (GGDPS [1]): approximately 14 fold
CC(C)=CCCC(C)=CCn1cc(CC(P(=O)([O-])[O-])P(=O)([O-])[O-])nn1.[Na+].[Na+].[Na+].[Na+] [Compound 1] | > 1 | A similar pattern was displayed | A similar pattern was displayed | induces an accumulation of intracellular lambda light chain equivalent to that induced by the positive control DGBP |  | effect on intracellular GGPP levels [5]: decreased GGPP levels; effect on intracellular FPP levels [6]: increased FPP levels; inhibition of GGTase II (GGTase II [8]): does not inhibit GGTase II
CC(C)=CCCC(C)=CCC(P(=O)(O)O)P(=O)(O)O [geranyl bisphosphonate] |  |  |  |  |  | potency relative to the corresponding neryl bisphosphonate (GGDPS [1]; monoalkyl series): at least one order of magnitude more potent
CC(C)=CCC/C(C)=C/Cn1cc(CC(P(=O)([O-])[O-])P(=O)([O-])[O-])nn1.[Na+].[Na+].[Na+].[Na+] [Compound 11, Sodium (E)-(2-(1-(3,7-dimethylocta-2,6-dien-1-yl)-1H-1,2,3-triazol-4-yl)ethane-1,1-diyl)bis(phosphonate)] | > 1 | only weakly disrupted Rap1a geranylgeranylation |  | has no effect on intracellular light chain levels | neither of the individual olefin isomers (11 or 19) nor the related epoxides (12 or 20) displayed inhibitory activity | IC50 (FTase): > 500 µM; disruption of Rap1a geranylgeranylation at 10 µM ([3]; Figure 3B): only weakly disrupted Rap1a geranylgeranylation
CC(C)=CCC/C(C)=C\Cn1cc(CC(P(=O)([O-])[O-])P(=O)([O-])[O-])nn1.[Na+].[Na+].[Na+].[Na+] [Compound 19, Sodium (Z)-(2-(1-(3,7-dimethylocta-2,6-dien-1-yl)-1H-1,2,3-triazol-4-yl)ethane-1,1-diyl)bis(phosphonate)] | > 1 | effectively disrupted both Rap1a and Rab6 geranylation | effectively disrupted both Rap1a and Rab6 geranylation | This activity is a consequence of the neryl triazole 19; also recorded: disrupts monoclonal protein trafficking | neither of the individual olefin isomers (11 or 19) nor the related epoxides (12 or 20) displayed inhibitory activity | GGDPS activity, comparison in words (GGDPS [9]): slightly less potent; concentration at which unmodified Rap1a is observed ([3]; Figure 3B): 1 µM; effect on intracellular GGPP levels [5]: even more potently decreased GGPP levels; also recorded: depletes cells of GGPP; effect on intracellular FPP levels [6]: increased FPP levels; also recorded: increases intracellular FPP levels
CC(C)=CCC[C@]1(C)O[C@@H]1Cn1cc(CC(P(=O)([O-])[O-])P(=O)([O-])[O-])nn1.[Na+].[Na+].[Na+].[Na+] (racemic) [Compound 20, Sodium (Z)-(2-(1-((3-methyl-3-(4-methylpent-3-en-1-yl)oxiran-2-yl)methyl)-1H-1,2,3-triazol-4-yl)ethane-1,1-diyl)bis(phosphonate)] | > 1 | neither of the epoxide derivatives (12 and 20) displayed activity in this assay | neither of the epoxide derivatives (12 and 20) displayed activity in this assay |  | neither of the individual olefin isomers (11 or 19) nor the related epoxides (12 or 20) displayed inhibitory activity | GGDPS activity, comparison in words (GGDPS [9]): reduces the activity against GGDPS to a level comparable to the geranyl triazole
CC(C)=CCCC(C)=CCC(CC=C(C)CCC=C(C)C)(P(=O)(O)O)P(=O)(O)O [geranyl/neryl] |  |  |  |  |  | fold less potent GGDPS inhibitor than DGBP (GGDPS [1]): approximately 14 fold
CC(C)=CCC[C@@]1(C)O[C@@H]1Cn1cc(CC(P(=O)([O-])[O-])P(=O)([O-])[O-])nn1.[Na+].[Na+].[Na+].[Na+] (racemic) [Compound 12, Sodium (E)-(2-(1-((3-methyl-3-(4-methylpent-3-en-1-yl)oxiran-2-yl)methyl)-1H-1,2,3-triazol-4-yl)ethane-1,1-diyl)bis(phosphonate)] | > 1 | neither of the epoxide derivatives (12 and 20) displayed activity in this assay | neither of the epoxide derivatives (12 and 20) displayed activity in this assay |  | neither of the individual olefin isomers (11 or 19) nor the related epoxides (12 or 20) displayed inhibitory activity | 
CC(C)=CCC/C(C)=C/CC(C/C=C(\C)CCC=C(C)C)(P(=O)(O)O)P(=O)(O)O [DGBP, digeranyl bisphosphonate, reference compound] |  | accumulation of unmodified Rap1a and Rab6 | accumulation of unmodified Rap1a and Rab6 | accumulation of intracellular lambda light chain |  | concentration at which unmodified Rap1a is observed ([3]; Figure 3B): 10 µM; mode of GGDPS inhibition (GGDPS [1]): competitive with respect to FPP as opposed to IPP
